Among the data in ChEMBL document CHEMBL1155020, “Trithiocarbonates as a novel class of HDAC inhibitors: SAR studies, isoenzyme selectivity, and pharmacological profiles” (J Med Chem, 2008) are IC50 values, retold here.

In assay [1] the target is Histone deacetylase. The assay can be described thus: Inhibition of nuclear HDAC isolated from human HeLa cells. Format: cell-based.
A further assay addresses Histone deacetylase 1 (Homo sapiens, UniProt Q13547). Put plainly: Inhibition of recombinant HDAC1 expressed in HEK293 cells. The assay is classed as cell-based.
The subject of another assay is HeLa. The assay can be described thus: Cytotoxicity against human HeLa cells after 72 hrs by alamar blue assay. Format: functional, cell-based. Put shortly:
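HeLa cells were seeded at densities allowing growth through 72 h of compound exposure at 37 °C, 5% CO2. Viability was read by Alamar Blue (resazurin) reduction. Replicate assays were averaged, and IC50 was taken from concentration-effect curves.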
(In general: The colour change of resazurin is a common sign of viable cells or microbes.)

Assay [2] deals with Histone deacetylase. Put plainly: Inhibition of HDAC in human HeLa cells. Format: cell-based.
In assay [3] the target is T1, Protein deacetylase HDAC6 (Homo sapiens, UniProt Q9UBN7).
T1 sequence (Q9UBN7 whole entry): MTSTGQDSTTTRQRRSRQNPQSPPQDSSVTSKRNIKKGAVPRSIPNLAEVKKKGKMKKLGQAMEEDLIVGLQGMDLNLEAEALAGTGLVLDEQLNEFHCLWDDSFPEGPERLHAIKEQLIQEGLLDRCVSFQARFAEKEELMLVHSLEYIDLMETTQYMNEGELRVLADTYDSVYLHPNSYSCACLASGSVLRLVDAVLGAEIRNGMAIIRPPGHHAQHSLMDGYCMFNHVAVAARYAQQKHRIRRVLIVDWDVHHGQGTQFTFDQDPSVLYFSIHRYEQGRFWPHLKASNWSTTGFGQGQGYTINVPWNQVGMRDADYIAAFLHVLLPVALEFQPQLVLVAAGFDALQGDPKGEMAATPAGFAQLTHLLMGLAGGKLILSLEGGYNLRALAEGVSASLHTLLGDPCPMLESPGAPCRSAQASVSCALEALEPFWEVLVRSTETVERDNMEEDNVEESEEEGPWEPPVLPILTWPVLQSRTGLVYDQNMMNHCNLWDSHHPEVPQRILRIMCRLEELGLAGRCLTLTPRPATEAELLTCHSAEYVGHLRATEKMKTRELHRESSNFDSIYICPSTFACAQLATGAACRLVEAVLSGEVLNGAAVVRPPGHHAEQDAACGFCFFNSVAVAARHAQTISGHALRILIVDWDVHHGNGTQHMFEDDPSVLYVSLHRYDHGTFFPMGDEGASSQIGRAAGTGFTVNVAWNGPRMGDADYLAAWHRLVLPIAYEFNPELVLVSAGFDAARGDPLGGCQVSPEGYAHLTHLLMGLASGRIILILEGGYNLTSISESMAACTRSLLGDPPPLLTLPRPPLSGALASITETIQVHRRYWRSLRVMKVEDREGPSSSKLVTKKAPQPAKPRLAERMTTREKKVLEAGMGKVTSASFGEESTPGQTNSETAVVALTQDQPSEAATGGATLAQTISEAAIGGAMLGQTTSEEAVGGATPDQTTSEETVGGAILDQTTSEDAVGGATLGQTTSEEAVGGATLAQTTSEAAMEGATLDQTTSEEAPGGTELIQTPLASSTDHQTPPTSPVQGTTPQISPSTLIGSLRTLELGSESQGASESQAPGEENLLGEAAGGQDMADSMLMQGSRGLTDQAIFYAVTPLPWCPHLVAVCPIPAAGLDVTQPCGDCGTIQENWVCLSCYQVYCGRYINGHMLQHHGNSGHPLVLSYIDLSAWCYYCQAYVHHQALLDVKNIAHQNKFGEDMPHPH
Put plainly: Inhibition of recombinant HDAC6 expressed in HEK293 cells. The assay is classed as cell-based.

Sequence of Histone deacetylase 1 (Q13547 whole entry): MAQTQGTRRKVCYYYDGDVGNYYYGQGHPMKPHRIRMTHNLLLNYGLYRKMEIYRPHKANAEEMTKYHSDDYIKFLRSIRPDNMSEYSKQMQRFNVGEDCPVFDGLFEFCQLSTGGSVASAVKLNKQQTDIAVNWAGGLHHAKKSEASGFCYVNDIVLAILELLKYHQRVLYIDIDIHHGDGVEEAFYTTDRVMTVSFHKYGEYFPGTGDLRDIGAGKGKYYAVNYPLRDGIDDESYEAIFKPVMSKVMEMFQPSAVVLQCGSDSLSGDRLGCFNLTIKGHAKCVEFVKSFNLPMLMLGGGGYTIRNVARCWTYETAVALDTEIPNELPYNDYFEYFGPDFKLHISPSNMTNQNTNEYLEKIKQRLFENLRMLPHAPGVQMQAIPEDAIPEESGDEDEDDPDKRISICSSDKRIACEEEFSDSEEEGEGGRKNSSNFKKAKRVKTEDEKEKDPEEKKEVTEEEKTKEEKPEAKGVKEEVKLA

Take `CCSC(=S)SCC(=O)c1cccc(C(=O)Nc2ccccc2)c1`: the IC50 (in general, the midpoint of a concentration-inhibition curve) stood at 124 nM at Histone deacetylase [1]; 1670 nM on Histone deacetylase 1; 2400 nM with HeLa; 1230 nM against Histone deacetylase [2]; 517 nM in assay [3].

In the case of `CCSC(=S)SCC(=O)c1ccc(C(=O)NCCOc2ccccc2)cc1`, the half-inhibitory concentration (IC50) at Histone deacetylase [1] is 32 nM; at Histone deacetylase 1, 712 nM; in the assay on HeLa it was 18200 nM; against Histone deacetylase [2] it was 964 nM; in assay [3] it was 483 nM.

With `CCSC(=S)SCC(=O)c1ccc(C(=O)NCc2cc(C)cc(C)c2)s1`, the IC50 at Histone deacetylase [1] came to 15 nM; on Histone deacetylase 1, 587 nM; in the assay with HeLa, 31300 nM; at Histone deacetylase [2], 836 nM; in assay [3] it was 396 nM.

For the molecule `CCSC(=S)SCC(=O)c1ccc(CCNC(C)=O)cc1`, the IC50 on Histone deacetylase [1] amounted to 587 nM; at Histone deacetylase 1, 607 nM; in the assay with HeLa it was 12800 nM; on Histone deacetylase [2], 1480 nM; in assay [3], 102 nM.

For `CCNC(=S)SCC(=O)c1ccc(NC(C)=O)cc1`, the IC50 worked out at 94 nM at Histone deacetylase [1]; 141 nM at Histone deacetylase 1; 11000 nM with HeLa; 1120 nM against Histone deacetylase [2]; 18 nM in assay [3].

On to `COc1ccc(C(=O)CSC(=S)SCCOc2ccccc2)cc1`, for which the half-maximal inhibitory concentration (IC50) at Histone deacetylase [1] is 128 nM; at Histone deacetylase 1, 9720 nM; with HeLa, 5460 nM; at Histone deacetylase [2], 11600 nM; in assay [3], 4570 nM.

As to `CCSC(=S)SCC(=O)c1ccc(OC)cc1`, the IC50 at Histone deacetylase [1] came out at 375 nM; on Histone deacetylase 1, 4560 nM; in the assay with HeLa it was 1960 nM; on Histone deacetylase [2], 4670 nM; in assay [3], 1220 nM.

Take `CCSC(=S)SCC(=O)c1ccc(Nc2ncnc3ccccc23)cc1`: the half-inhibitory concentration (IC50) against Histone deacetylase [1] came out at 379 nM; at Histone deacetylase 1, 25800 nM; in the assay on HeLa, 2640 nM; against Histone deacetylase [2], 2990 nM; in assay [3], 390 nM.

Turning to `CCSC(=S)SCC(=O)c1cccc(C(=O)NCCOc2ccccc2)c1`, the IC50 against Histone deacetylase [1] came to 27 nM; at Histone deacetylase 1, 328 nM; with HeLa it was 10200 nM; at Histone deacetylase [2], 500 nM; in assay [3], 198 nM.

Consider `CCSC(=S)SCC(=O)c1ccc(CN(C)C(C)=O)cc1`, for which the half-maximal inhibitory concentration (IC50) at Histone deacetylase [1] is 384 nM; at Histone deacetylase 1, 946 nM; in the assay with HeLa, 21500 nM; on Histone deacetylase [2], 6330 nM; in assay [3], 256 nM.

For the molecule `CCNC(=S)SCC(=O)c1ccc(OC)cc1`, the half-inhibitory concentration (IC50) on Histone deacetylase [1] is 195 nM; on Histone deacetylase 1 it was 215 nM; with HeLa it was 7800 nM; in assay [3], 94 nM.

As to `CCCC(=S)SCC(=O)c1ccc(NC(C)=O)cc1`, the concentration for half-maximal inhibition (IC50) against Histone deacetylase [1] was 87 nM; on Histone deacetylase 1, 164 nM; in the assay with HeLa, 6410 nM; against Histone deacetylase [2], 1370 nM; in assay [3] it was 23 nM.

On to `CCSC(=S)SCC(=O)c1ccc(NS(C)(=O)=O)cc1`, for which the IC50 came to 1260 nM against Histone deacetylase [1]; 6110 nM at Histone deacetylase 1; 45800 nM in the assay with HeLa; 8950 nM against Histone deacetylase [2]; 1090 nM in assay [3].

On to `CCSC(=S)SCC(=O)c1cccc(S(=O)(=O)Nc2ccc(OC)cc2)c1`, for which the IC50 turned out to be 15 nM against Histone deacetylase [1]; 530 nM on Histone deacetylase 1; 5170 nM in the assay with HeLa; 2770 nM on Histone deacetylase [2]; 519 nM in assay [3].

In the case of `CCSC(=S)SCC(=O)c1ccc(C(=O)Nc2ccccc2)s1`, the concentration for half-maximal inhibition (IC50) on Histone deacetylase [1] is 63 nM; on Histone deacetylase 1, 31600 nM; in the assay on HeLa, 50000 nM; against Histone deacetylase [2], 423 nM; in assay [3] it was 245 nM.

Regarding `COCCSC(=S)SCC(=O)c1ccc(OC)cc1`, the IC50 against Histone deacetylase [1] amounted to 293 nM; on Histone deacetylase 1, 8940 nM; in the assay with HeLa, 7880 nM; against Histone deacetylase [2], 5530 nM; in assay [3], 2130 nM.

Consider `COc1ccc(C(=O)CSC(=S)SCCNC(C)=O)cc1`, for which the IC50 on Histone deacetylase [1] was 467 nM; at Histone deacetylase 1, 7510 nM; in the assay with HeLa, 11100 nM; at Histone deacetylase [2] it was 3470 nM; in assay [3], 1640 nM.

In the case of `CCSC(=S)SCC(=O)c1cccc(NS(=O)(=O)c2ccccc2)c1`, the IC50 came out at 127 nM on Histone deacetylase [1]; 1550 nM at Histone deacetylase 1; 11900 nM with HeLa; 2780 nM against Histone deacetylase [2]; 104 nM in assay [3].

With `CCOC(=S)SCC(=O)c1ccc(OC)cc1`, the 50% inhibitory concentration (IC50) was 811 nM at Histone deacetylase [1]; 1380 nM on Histone deacetylase 1; 4640 nM in the assay on HeLa; 4720 nM at Histone deacetylase [2]; 448 nM in assay [3].

As to `CCSC(=S)SCC(=O)c1ccc(NC(=O)c2cccnc2)cc1`, the IC50 worked out at 174 nM against Histone deacetylase [1]; 1160 nM on Histone deacetylase 1; 5160 nM in the assay with HeLa; 865 nM against Histone deacetylase [2]; 421 nM in assay [3].

For the molecule `CCNC(=O)SCC(=O)c1ccc(OC)cc1`, the IC50 worked out at 115 nM at Histone deacetylase [1]; 368 nM on Histone deacetylase 1; 13300 nM in the assay with HeLa; 3180 nM against Histone deacetylase [2]; 132 nM in assay [3].

As to `CCSC(=S)SCC(=O)c1ccc(S(=O)(=O)Nc2ccc(Cl)cc2)cc1`, the IC50 came to 8 nM at Histone deacetylase [1]; 589 nM on Histone deacetylase 1; 6080 nM in the assay on HeLa; 299 nM at Histone deacetylase [2]; 340 nM in assay [3].

With `CCSC(=S)SCC(=O)c1cccc(NS(=O)(=O)c2ccc(Cl)cc2)c1`, the half-maximal inhibitory concentration (IC50) is 48 nM against Histone deacetylase [1]; 3460 nM at Histone deacetylase 1; 46600 nM in the assay on HeLa; 9080 nM against Histone deacetylase [2]; 1250 nM in assay [3].

Regarding `CCSC(=S)SCC(=O)c1ccc(C(=O)NCc2ccccc2)s1`, the half-maximal inhibitory concentration (IC50) was 19 nM at Histone deacetylase [1]; 340 nM at Histone deacetylase 1; 13000 nM in the assay with HeLa; 411 nM against Histone deacetylase [2]; 44 nM in assay [3].

For the molecule `CCSC(=S)SCC(=O)c1ccc(S(=O)(=O)Nc2ccc(OC)cc2)cc1`, the IC50 is 16 nM against Histone deacetylase [1]; 227 nM at Histone deacetylase 1; 4320 nM in the assay with HeLa; 377 nM on Histone deacetylase [2]; 245 nM in assay [3].

In the case of `CCSC(=S)SCC(=O)c1ccc(NC(=O)c2ccccc2)cc1`, the IC50 at Histone deacetylase [1] came to 74 nM; at Histone deacetylase 1, 10400 nM; with HeLa, 15800 nM; against Histone deacetylase [2] it was 7460 nM; in assay [3] it was 175 nM.

Turning to `CCSC(=S)SCC(=O)c1ccc(-c2ccc(N)cn2)s1`, the half-inhibitory concentration (IC50) at Histone deacetylase [1] is 83 nM; at Histone deacetylase 1, 831 nM; with HeLa it was 452 nM; on Histone deacetylase [2] it was 1180 nM; in assay [3], 43 nM.

For `CCSC(=S)SCC(=O)c1ccc(NC(=O)Nc2ccccc2)cc1`, the IC50 came to 40 nM on Histone deacetylase [1]; 18800 nM at Histone deacetylase 1; 20200 nM with HeLa; 1190 nM against Histone deacetylase [2]; 606 nM in assay [3].

In the case of `CCOC(=O)SCC(=O)c1ccc(OC)cc1`, the IC50 at Histone deacetylase [1] came out at 2810 nM; at Histone deacetylase 1, 21200 nM; in the assay on HeLa it was 18500 nM; against Histone deacetylase [2], 9790 nM; in assay [3] it was 5360 nM.

In the case of `CCSC(=S)SCC(=O)c1cccc(NC(=O)c2cnc3ccccc3c2)c1`, the IC50 came out at 36 nM against Histone deacetylase [1]; 592 nM at Histone deacetylase 1; 9610 nM in the assay with HeLa; 483 nM at Histone deacetylase [2]; 89 nM in assay [3].

With `CCSC(=S)SCC(=O)c1cccc(C(=O)NCc2ccccc2)c1`, the IC50 at Histone deacetylase [1] was 49 nM; on Histone deacetylase 1 it was 672 nM; in the assay on HeLa it was 13100 nM; at Histone deacetylase [2] it was 533 nM; in assay [3] it was 195 nM.
